Assay outcomes as filed in PubChem.
14-3-3 Bad inh: disrupts binding of bovine 14-3-3 zeta to phospho-Bad peptide | P63103 | TR-FRET 14-3-3zeta/Dy647-pBad peptide displacement, 1 h | AID 781 | inhibition, % at 21.7 µM | 0.71% of 220,000 active;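 active = inhibition above about 70%, limit read from the data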;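 also: 0% = full 14-3-3 plus peptide FRET controls and 100% = background without 14-3-3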
Target sequence (P63103 whole entry, looked up): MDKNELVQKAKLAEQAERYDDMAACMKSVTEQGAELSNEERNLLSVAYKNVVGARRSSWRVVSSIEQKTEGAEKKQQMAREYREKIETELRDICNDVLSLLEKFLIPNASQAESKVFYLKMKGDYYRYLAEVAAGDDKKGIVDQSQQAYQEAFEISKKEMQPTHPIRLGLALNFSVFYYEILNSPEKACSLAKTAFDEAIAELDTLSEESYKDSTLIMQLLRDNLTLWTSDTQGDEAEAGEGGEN
Runt-CBFb FRET: blocks binding of human RUNX1 Runt domain to CBFb | Q01196+Q13951 | Cerulean-Runt/Venus-CBFb FRET ratio 530/480, 1 h | inhibition, % at 20 µM | 0.46% of 220,000 active | AID 1496;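 active = inhibition over about 50% at 20 µM in the single-dose screen, limit read from the data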;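 also: 0% = DMSO wells and 100% = excess unlabeled CBFb competitor control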
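Doses: 20 µM compound in 1% DMSO | Material: Cerulean-labeled Runt domain protein | Amount: Each fluorescent fusion protein 100 nM | Schedule: Two 1 h room-temperature incubations shielded from light | Measured by: FRET fluorescence | Evaluation: Loss of energy transfer signal | Controls: Unlabeled CBFb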
Runt-SMMHC FRET: Runt domain-CBFb-SMMHC interaction inhibition; Q01196+Q13951; 0.74% of 220,000 active; inhibition, % at 20 µM; Cerulean-Runt/Venus-CBFb-SMMHC FRET ratio 530/480, 1 h;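 active = mean inhibition across duplicate retests at 20 µM reaching about 50%, limit read from the data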;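 also: 0% = DMSO wells and 100% = wells with excess untagged CBFb-SMMHC; inhibitors lower the FRET ratio by blocking Runt binding to CBFb-SMMHC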
Hck Nef HTS: human Hck-Nef kinase inhibition; inhibition, % at 20 µM; Recombinant Hck-YEEI plus Nef, Z-Lyte FRET kinase assay; 0.68% of 220,000 active;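 active = Hck-Nef kinase inhibition above about 50%, limit read from the data; inactive = inhibition below that limit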;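 also: 0% = DMSO with Hck plus Nef and 100% = Hck alone without Nef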
RanGTP-Impb inh: disruptors of Ran-importin-beta complex formation – biochemical, FRET, CFP-Ran, YFP-importin-beta, homogeneous, primary screen; cell-free CFP-Ran/YFP-importin-beta FRET ratio; inhibition, % (concentration not given with the values); 1.1% of 300,000 active;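 active = more than half of the replicate wells show a fall in the fluorescence ratio signal beyond about 16%, limit read from the data, passing the limit was not always enough; inconclusive = exactly half of the replicate wells pass the set limit; inactive = fewer than half of replicates pass the limit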;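 also: 0% = DMSO wells and 100% = Ran loaded with GDP instead of GTP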
Tb hexokinase: T. brucei hexokinase 1 inhibition | recombinant TbHK1, G6PDH-coupled NADH A340 | inhibition, % at 10 µM | 0.11% of 220,000 active | AID 1430;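 active = inhibition of 50% or more in the single-dose primary screen; inactive = inhibition below 50%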
Numbers without * were called inactive; [ ] = remark or other dose. The list is not random: actives were taken first. Their share in the collection is about 2.2%.

How did C=CCn1c(=N)c(C(=O)NCCCOC)cc2c(=O)n3cc(C)ccc3nc21 do in these assays?
Runt-CBFb FRET: 10; Runt-SMMHC FRET: 79*; Hck Nef HTS: 187*; RanGTP-Impb inh: 2; Tb hexokinase: -8

What do the screens show for `CCOC(=O)c1c(NC(=O)c2ccccc2Br)sc2c1CCc1ccccc1-2`?
14-3-3 Bad inh: -7; Runt-CBFb FRET: 15; Runt-SMMHC FRET: 2; Hck Nef HTS: 2; RanGTP-Impb inh: 8; Tb hexokinase: -16

Results for CCCCn1c(=O)nc2n(-c3ccc(C)cc3)c3ccccc3cc-2c1=O ?
14-3-3 Bad inh: 9; Runt-CBFb FRET: 54*; Runt-SMMHC FRET: 82*; Hck Nef HTS: 4; RanGTP-Impb inh: 60*; Tb hexokinase: -6

Results for CC(C)(C)c1ccc(C2CC2C(=O)N/N=C\c2cc3ccccc3nc2Cl)cc1 (stereo not given) ?
14-3-3 Bad inh: 84*[fluorescence artefact?]; Runt-CBFb FRET: -2; Runt-SMMHC FRET: -1; Hck Nef HTS: 0; RanGTP-Impb inh: inconclusive; Tb hexokinase: -24

How did O=C(CC1S/C(=N/N=C/c2ccco2)NC1=O)Nc1ccccc1 (stereo not given) do in these assays?
14-3-3 Bad inh: -13; Runt-CBFb FRET: 2; Runt-SMMHC FRET: 17; Hck Nef HTS: -1; RanGTP-Impb inh: 139*; Tb hexokinase: -7

Results for CC(C)Sc1nc2ccccc2c(=O)[nH]1 ?
14-3-3 Bad inh: 3; Runt-CBFb FRET: 0; Runt-SMMHC FRET: 1; Hck Nef HTS: -25; RanGTP-Impb inh: 1; Tb hexokinase: -2

Results for CCCn1nc(NC(C)=O)c2cc3cccc(C)c3nc21 ?
RanGTP-Impb inh: 69*

Results for CCN1CCc2c(C#N)c(N3CCCCC3)nc(NCc3ccccc3)c2C1 ?
Runt-CBFb FRET: 17; Runt-SMMHC FRET: 23; Hck Nef HTS: 7; RanGTP-Impb inh: 1; Tb hexokinase: -9

How did N#Cc1c2c(c(NCc3ccco3)n3c1nc1ccccc13)CCC2 do in these assays?
14-3-3 Bad inh: -4; Runt-CBFb FRET: 17; Hck Nef HTS: 11; RanGTP-Impb inh: 6; Tb hexokinase: -13

How did C=CCNc1nc(-c2ccc(O)c(C(N)=O)c2)cs1 do in these assays?
14-3-3 Bad inh: 76*; Runt-CBFb FRET: 20; Runt-SMMHC FRET: 2; Hck Nef HTS: 0; RanGTP-Impb inh: 2; Tb hexokinase: -15

What do the screens show for `CCOc1ccc(/C=C(\C(=O)O)c2ccc(S(=O)(=O)N3CCOCC3)s2)cc1OC`?
14-3-3 Bad inh: -4; Runt-CBFb FRET: 15; Runt-SMMHC FRET: 69*; Hck Nef HTS: -8; RanGTP-Impb inh: 104*; Tb hexokinase: -21

What do the screens show for `CCn1c(=S)[nH]c2scc(-c3cccs3)c2c1=O`?
14-3-3 Bad inh: -3; Runt-CBFb FRET: 6; Runt-SMMHC FRET: 5; Hck Nef HTS: 15; RanGTP-Impb inh: inconclusive; Tb hexokinase: -2

What do the screens show for `CCCN1C2CCCC1CC(NC(=S)Nc1ccc(OC)cc1)C2` (stereo not given)?
14-3-3 Bad inh: -9; Runt-CBFb FRET: 24; Runt-SMMHC FRET: 71*; Hck Nef HTS: 21; RanGTP-Impb inh: 1; Tb hexokinase: -5

What do the screens show for `COc1ccccc1/C=C/C=N/Nc1cccc(C(=O)O)c1`?
RanGTP-Impb inh: 76*

How did CC(C)NC(=O)c1cc(=O)n(C)c(=O)n1C do in these assays?
14-3-3 Bad inh: 88*; Runt-CBFb FRET: 0; Runt-SMMHC FRET: -5; Hck Nef HTS: 9; RanGTP-Impb inh: 5; Tb hexokinase: 5

Results for CCN1CCc2c(sc(NC(=S)NC(=O)c3ccc(Cl)cc3)c2C(N)=O)C1 ?
14-3-3 Bad inh: -3; Runt-CBFb FRET: 119*; Runt-SMMHC FRET: 60*; Hck Nef HTS: -22; RanGTP-Impb inh: 81*; Tb hexokinase: -30

Results for COc1ccc(-c2ccc(-c3noc(-c4cccs4)n3)c(OC)n2)cc1 ?
14-3-3 Bad inh: 0; Runt-CBFb FRET: 10; Runt-SMMHC FRET: -68; Hck Nef HTS: 13; RanGTP-Impb inh: 30*; Tb hexokinase: -37

How did O=C(O)CN1C(=O)C2C3CC(C2C1=O)C1C(c2ccc(Cl)cc2)c2sc(=O)[nH]c2SC31 (stereo not given) do in these assays?
14-3-3 Bad inh: -9; Runt-CBFb FRET: 42; Runt-SMMHC FRET: 27; Hck Nef HTS: 23; RanGTP-Impb inh: 73*; Tb hexokinase: -2

What do the screens show for `N#Cc1c(NCCO)nc(NCc2ccccc2)c2c1CCN(Cc1ccccc1)C2`?
14-3-3 Bad inh: -21; Runt-CBFb FRET: 32; Runt-SMMHC FRET: 79*; Hck Nef HTS: 16; RanGTP-Impb inh: 137*; Tb hexokinase: -11

Results for C#CCSc1nc(-c2ccccc2)cc(C(F)(F)F)c1C#N ?
14-3-3 Bad inh: -9; Runt-CBFb FRET: -2; Runt-SMMHC FRET: -8; Hck Nef HTS: -1; RanGTP-Impb inh: 0; Tb hexokinase: -2

What do the screens show for `O=C(O)CNc1nc(-c2ccccc2)nc2c1oc1ccccc12`?
14-3-3 Bad inh: 1; Runt-CBFb FRET: 2; Runt-SMMHC FRET: 2; Hck Nef HTS: 17; RanGTP-Impb inh: 3; Tb hexokinase: -5

How did CCNC(=O)/C(C#N)=C/c1c(N2CCOCC2)nc2ccccn2c1=O do in these assays?
14-3-3 Bad inh: -5; Runt-CBFb FRET: 63*; Runt-SMMHC FRET: 81*; Hck Nef HTS: 15; RanGTP-Impb inh: 9; Tb hexokinase: -16

How did O=C(c1ccc(Cl)cc1)N1CCN(c2ccc(F)cc2)CC1 do in these assays?
14-3-3 Bad inh: 48; Runt-CBFb FRET: 18; Runt-SMMHC FRET: 72*; Hck Nef HTS: 10; RanGTP-Impb inh: 3; Tb hexokinase: 3

What do the screens show for `CC(C)(C)NC(=O)Cn1nnc(-c2ccc(OCc3c(F)cccc3Cl)cc2)n1`?
RanGTP-Impb inh: 4

Results for Cc1c(O)ccc2cc(S(=O)(=O)c3ccccc3)c(=O)oc12 ?
RanGTP-Impb inh: 132*

How did Cc1cccc(NC(=O)CSc2nc(N)c(NC(=O)c3cccs3)c(=O)[nH]2)c1C do in these assays?
14-3-3 Bad inh: -2; Runt-CBFb FRET: 2; Runt-SMMHC FRET: 4; Hck Nef HTS: -6; RanGTP-Impb inh: 2; Tb hexokinase: -4

What do the screens show for `Cc1ccc(NCc2ccco2)cc1C`?
14-3-3 Bad inh: 71*; Runt-CBFb FRET: 4; Runt-SMMHC FRET: 4; Hck Nef HTS: 21; RanGTP-Impb inh: -5; Tb hexokinase: 0

How did O=C(O)c1ccc2oc(=O)c(S(=O)(=O)c3ccccc3)cc2c1 do in these assays?
RanGTP-Impb inh: -5

How did COc1ccc(-c2ccc(-c3noc(C4CCCCC4)n3)c(OC)n2)cc1 do in these assays?
14-3-3 Bad inh: -5; Runt-CBFb FRET: 0; Runt-SMMHC FRET: 5; Hck Nef HTS: 1; RanGTP-Impb inh: 19*; Tb hexokinase: -8
